According to ChEMBL document CHEMBL1139544, “Potent, orally active corticotropin-releasing factor receptor-1 antagonists containing a tricyclic pyrrolopyridine or pyrazolopyridine core” (J Med Chem, 2005):
Values belong to the molecule of their own block, whether it stands above or below them.

Key:
[1] = target: T1, Corticotropin-releasing factor receptor 1 (Homo sapiens, UniProt P34998); assay: Inhibition of [125I]sauvagine binding to corticotropin releasing factor receptor 1 expressed in LtK- cells; Not active (<30% inhibition at 10 uM); format: cell-based
T1 sequence (P34998 whole entry): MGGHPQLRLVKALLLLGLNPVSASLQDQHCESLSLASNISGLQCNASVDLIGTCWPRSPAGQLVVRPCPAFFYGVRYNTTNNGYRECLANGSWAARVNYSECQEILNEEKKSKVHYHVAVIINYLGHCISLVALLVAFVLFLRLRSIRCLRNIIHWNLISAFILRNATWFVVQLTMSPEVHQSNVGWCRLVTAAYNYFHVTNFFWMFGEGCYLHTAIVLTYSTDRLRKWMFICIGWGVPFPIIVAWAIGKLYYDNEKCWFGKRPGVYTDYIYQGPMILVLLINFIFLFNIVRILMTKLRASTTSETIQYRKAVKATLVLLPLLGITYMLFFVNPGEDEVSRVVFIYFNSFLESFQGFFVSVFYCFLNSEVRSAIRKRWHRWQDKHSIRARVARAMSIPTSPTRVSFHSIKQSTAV

[2] = target: T1, Corticotropin-releasing factor receptor 1; assay: Inhibition of [125I]sauvagine binding to corticotropin releasing factor receptor 1 expressed in LtK- cells; format: cell-based
[3] = Half life in rat following administration of 10 mg/kg, p.o. and 10 mg/kg, i.v.; format: ADME, organism-based; details: in vivo
Summary of the method: (§1)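 Male Sprague Dawley rats were given one compound intravenously via tail vein and by oral gavage (N = 3/time point), dosed in purified water at 2 mL/kg. Terminal blood and brain were taken at set times for composite sampling. Plasma was acetonitrile-precipitated and analysed by LC-MS/MS (LLOQ 5 ng/mL). Parameters came from a noncompartmental model.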

[4] = Bioavailability in rat (dose 10 mg/kg p.o. and 10 mg/kg, i.v.); format: ADME, organism-based; details: in vivo, po; summary of the method: as §1
[5] = Total body clearance in rat following administration of 10 mg/kg, p.o. and 10 mg/kg, i.v.; format: ADME, organism-based; details: in vivo, iv; summary of the method: as §1
[6] = target: Corticotropin releasing factor receptor (Rattus norvegicus, UniProt P47866+P35353); assay: Inhibition of corticotropin releasing factor stimulated adrenocorticotropic hormone release from rat pituitary cells; format: functional, cell-based; details: pituitary gland cell
Summary of the method: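 Pituitaries from 7-week-old female Sprague Dawley rats were digested with collagenase and plated at 40 000 cells/well in 3% FCS/BBM-T for 2-3 days. Compound (1 pM–1 µM) was added with 0.5 nM r/hCRF for 4 h at 37 °C. ACTH in the medium was measured by RIA, and IC50 was obtained by nonlinear curve fitting.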

[7] = Volume of distribution in rat following administration of 10 mg/kg, p.o. and 10 mg/kg, i.v.; format: ADME, organism-based; details: in vivo, iv; summary of the method: as §1
[8] = Half life in rat following administration of 10 mg/kg, p.o. and 10 mg/kg i.v.; format: ADME, organism-based; details: in vivo; summary of the method: as §1
[9] = Total body clearance in rat following administration of 10 mg/kg, p.o. and 10 mg/kg i.v.; format: ADME, organism-based; details: in vivo, iv; summary of the method: as §1
[10] = Bioavailability in rat following administration of 10 mg/kg, p.o. and 10 mg/kg i.v.; format: ADME, organism-based; details: in vivo, po; summary of the method: as §1
[11] = Bioavailability in rat following administration of 10 mg/kg, p.o. and 5 mg/kg, i.v.; format: ADME, organism-based; details: in vivo, po; summary of the method: as §1
[12] = Total body clearance in rat following administration of 10 mg/kg, p.o. and 5 mg/kg, i.v.; format: ADME, organism-based; details: in vivo, iv; summary of the method: as §1
[13] = Volume of distribution in rat following administration of 10 mg/kg, p.o. and 5 mg/kg, i.v.; format: ADME, organism-based; details: in vivo, iv; summary of the method: as §1
[14] = Half life in rat following administration of 10 mg/kg, p.o. and 5 mg/kg, i.v.; format: ADME, organism-based; details: in vivo; summary of the method: as §1
[15] = Half life in rat following administration of 2 mg/kg, p.o. and 1 mg/kg, i.v.; format: ADME, organism-based; details: in vivo
Summary of the method: (§2)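 Cassette study in male Sprague Dawley rats: five compounds were co-administered at 2 mg/kg po (gavage) and by tail-vein iv (N = 3/time point), in purified water at 2 mL/kg. Composite terminal plasma sampling was used. Plasma was acetonitrile-precipitated for LC-MS/MS (LLOQ 5 ng/mL). Parameters came from a noncompartmental model.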

[16] = Volume of distribution in rat following administration of 2 mg/kg, p.o. and 1 mg/kg, i.v.; format: ADME, organism-based; details: in vivo, iv; summary of the method: as §2
[17] = Bioavailability in rat (dose 2 mg/kg p.o. and 1 mg/kg, i.v.); format: ADME, organism-based; details: in vivo, po; summary of the method: as §2
[18] = Total body clearance in rat following administration of 2 mg/kg, p.o. and 1 mg/kg, i.v.; format: ADME, organism-based; details: in vivo, iv; summary of the method: as §2

SMILES: CCCC(CCC)N1CCc2c3c1cc(C)nc3nn2-c1ccc(Cl)cc1Cl
Ki [1]: Not Active

SMILES: CCC(COC)N1CCc2cn(-c3ccc(Cl)cc3C#N)c3nc(C)cc1c23 (stereo unspecified)
Ki [2]: 40 nM

SMILES: COCC(COC)N1CCc2cn(-c3ccc(Cl)cc3C#N)c3nc(C)cc1c23
Ki [2]: 120 nM

SMILES: CCC(CC)N1CCc2cn(-c3ccc(Cl)cc3C#N)c3nc(C)cc1c23
Ki [2]: 62 nM

SMILES: Cc1cc2c3c(cn(-c4ccc(Cl)cc4C#N)c3n1)CCN2C
Ki [1]: Not Active

SMILES: CCCCN1CCc2cn(-c3ccc(Cl)cc3C#N)c3nc(C)cc1c23
Ki [2]: 49 nM

SMILES: CCC(COC)N1CCc2cn(-c3c(C)cc(Cl)cc3C)c3nc(C)cc1c23 (stereo unspecified)
half-life [15]: 2.5 h | Vd [16]: 19 L/kg | Ki [2]: 16 nM | bioavailability [17]: 66% | clearance [18]: 87 mL/min/kg | IC50 [6]: 27 nM

SMILES: CCC(CC)N1CCc2cn(-c3ccc(OC(F)(F)F)cc3C)c3nc(C)cc1c23
half-life [15]: 33 h | Vd [16]: 80 L/kg | Ki [2]: 6 nM | bioavailability [17]: 76% | clearance [18]: 28 mL/min/kg | IC50 [6]: 48 nM

SMILES: CCCCN(CC)c1nc(C)nc2c1c(C)c(C)n2-c1c(C)cc(C)cc1C [ANTALARMIN]
Ki [2]: 3.1 nM

The remaining lines, values ahead:

Ki [2]: 30 nM
SMILES: CCCC(CCC)N1CCc2cn(-c3ccc(C)cc3)c3nc(C)cc1c23

Ki [2]: 1900 nM
SMILES: CCCC(CCC)N1CCc2cn(Cc3ccc(Cl)cc3C)c3nc(C)cc1c23

Ki [2]: 55 nM
SMILES: CCCC(CCC)N1CCc2cn(-c3ccccc3OC)c3nc(C)cc1c23

Ki [2]: 13 nM | half-life [3]: 5 h | bioavailability [4]: 74% | clearance [5]: 152 mL/min/kg | IC50 [6]: 250 nM | Vd [7]: 66 L/kg
SMILES: CCCC(CCC)N1CCc2cn(-c3ccc(S(C)(=O)=O)cc3Cl)c3nc(C)cc1c23

Ki [2]: 6.5 nM | half-life [3]: 5.7 h | bioavailability [4]: 18% | clearance [5]: 107 mL/min/kg | IC50 [6]: 39 nM | Vd [7]: 53 L/kg
SMILES: CCCC(CCC)N1CCc2cn(-c3ccc(OC)cc3C)c3nc(C)cc1c23

Ki [2]: 3.5 nM | half-life [8]: 6.3 h | clearance [9]: 70 mL/min/kg | IC50 [6]: 14 nM | Vd [7]: 38 L/kg | bioavailability [10]: 24%
SMILES: CCCC(CCC)N1CCc2cn(-c3ccc(C)cc3Cl)c3nc(C)cc1c23

Ki [2]: 5.4 nM | half-life [3]: 10 h | bioavailability [4]: 50% | clearance [5]: 70 mL/min/kg | IC50 [6]: 29 nM | Vd [7]: 62 L/kg
SMILES: CCCC(CCC)N1CCc2cn(-c3ccc(OC)nc3OC)c3nc(C)cc1c23

Ki [2]: 2.9 nM | bioavailability [11]: 7% | clearance [12]: 43 mL/min/kg | IC50 [6]: 6.8 nM | Vd [13]: 44 L/kg | half-life [14]: 12 h
SMILES: CCCC(CCC)N1CCc2nn(-c3ccc(Cl)cc3Cl)c3nc(C)cc1c23

Ki [2]: 4.2 nM
SMILES: CCCC(CCC)N1CCc2cn(-c3ccc(Cl)cc3Cl)c3nc(C)cc1c23

Ki [2]: 13 nM
SMILES: CCCC(CCC)N1CCc2cn(-c3ccc(Cl)cc3C#N)c3nc(C)cc1c23

Ki [2]: 7.2 nM
SMILES: CCCC(CCC)N1CCc2cn(-c3ccc(C#N)cc3Cl)c3nc(C)cc1c23

Ki [2]: 190 nM
SMILES: CCCC(CCC)N1CCc2cn(-c3cccc(OC)c3)c3nc(C)cc1c23
